# Measured values from different studies.
# Target: Peroxisome proliferator-activated receptor alpha (PPARA, Homo sapiens, UniProt Q07869)
# Residues used in one study (Q07869 1-468): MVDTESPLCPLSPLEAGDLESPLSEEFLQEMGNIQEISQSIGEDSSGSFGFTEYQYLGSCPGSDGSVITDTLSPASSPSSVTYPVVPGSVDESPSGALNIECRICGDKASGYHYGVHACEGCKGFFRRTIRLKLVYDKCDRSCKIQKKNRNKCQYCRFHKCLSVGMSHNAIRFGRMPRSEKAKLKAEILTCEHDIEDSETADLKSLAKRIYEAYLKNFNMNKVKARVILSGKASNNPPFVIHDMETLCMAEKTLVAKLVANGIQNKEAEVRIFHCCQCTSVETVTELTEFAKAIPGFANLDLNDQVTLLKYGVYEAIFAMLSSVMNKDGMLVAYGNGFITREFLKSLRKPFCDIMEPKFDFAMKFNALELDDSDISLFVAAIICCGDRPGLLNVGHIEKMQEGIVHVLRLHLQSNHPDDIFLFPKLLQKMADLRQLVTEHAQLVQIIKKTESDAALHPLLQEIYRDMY
SMILES,test,quantity,result
CC(C)(Oc1ccc(C(=O)c2ccc(Cl)cc2)cc1)C(=O)O,"reporter gene, agonist, luciferase",EC50,47.1 µM
O=C(Nc1ccc(CCF)cc1)c1cc([N+](=O)[O-])ccc1Cl,"enzyme activity in cells, inhibitor",IC50,> 2 µM
C=CCc1ccc(O)c(-c2cc(CC=C)ccc2O)c1,"ligand displacement, TR-FRET",Ki,3.38 µM
O=C(Nc1ccc(OCCF)cc1)c1cc([N+](=O)[O-])ccc1Cl,"enzyme activity in cells, inhibitor",IC50,> 2 µM
Cc1ccc(C)c(OCCCC(C)(C)C(=O)O)c1,"reporter gene, agonist, luciferase",EC50,201 µM
Cc1c(C)n(Cc2ccc(-c3ccccc3C(=O)O)cc2)c2ccc(C(=O)N[C@@H](C)c3ccc(C(C)(C)C)cc3)cc12,"ligand displacement, TR-FRET",Ki,0.594 µM
CC1(C)C=Cc2c(cc3oc(-c4ccccc4)c(O)c(=O)c3c2O)O1,"ligand displacement, TR-FRET",Ki,3.3 µM
C=CCc1ccc(O)c(-c2ccc(O)c(CC=C)c2)c1,"ligand displacement, TR-FRET",Ki,4.6 µM
O=C(Nc1ccc(Oc2ncccn2)cc1C(=O)O)c1ccc(Cl)cc1Cl,"ligand displacement, TR-FRET",IC50,11.9 µM
CCCCCC#CCC#CCC#CCC#CCCCC(=O)O,"reporter gene, agonist, luciferase",EC50,0.99 µM
